UPR CHOP act = apoptotic UPR (CHOP) activation | activation, % at 10 µM | AID 449763 | 0.34% of 330,000 active | CHO-CHOP luciferase reporter, luminescence; percent of tunicamycin response over DMSO baseline;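 active means at 10 µM dose, activation of 40% or more, normalized to positive control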;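 further: 100% = tunicamycin at 10 µg/mL and 0% = DMSO alone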
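System: CHO CHOP reporter cells. Amount: 500 cells per well. Buffer or medium: F12 medium, 10% FBS. Compound dosing: one dose, 10 µM in 0.5% DMSO. Incubation: 6 h compound exposure at 37 °C after overnight seeding. Technique: Steady-Glo luciferase luminescence. Benchmarks: tunicamycin and DMSO controls.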
CSC inhib = blocks cancer stem cells; cancer stem cell-like cells viability, luminescence; inhibition, % at 7.5 µM; 1.1% of 300,000 active; in the data active means inhibition above about 75%; tested in HMLE shEcad cells
Beta apoptosis = beta cell apoptosis inhibition; 0.8% of 300,000 active; protection from apoptosis, % (no concentration beside the values); INS-1E cytokine-induced death, ATP luminescence, 48 h; percent of positive-control rescue, neutral wells zero;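 active means Every replicate reaches about 75%, or at least half do and their mean reaches it too, limit read from the data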;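 further: 0% = cytokine-treated negative control wells and 100% = positive control rescue; higher means more ATP so stronger rescue from cytokine killing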
XBP1 UPR activ = adaptive UPR (XBP1) activation. 0.33% of 330,000 active. CHO-XBP1 luciferase reporter, IRE1-XBP1 UPR activation, luminescence; percent of tunicamycin response, DMSO as zero. AID 463104. activation, % at 20 µM;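 active means versus positive control, 20 µM dose yields 30% or more activation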;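 further: 100% = tunicamycin at 10 µg/mL and 0% = DMSO only wells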
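Material: CHO cell line with stable XBP1 luciferase reporter; buffer or medium: F12 medium containing 10% fetal bovine serum; compound: single point, 20 µM final compound, 1% DMSO; incubation: 6 h treatment, 37 °C; measured by: glow luminescence from Steady-Glo reagent; evaluation: activation, % of tunicamycin; control set: tunicamycin high, DMSO low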
Mdm2 MdmX PPI = inhibitors of human Mdm2/MdmX interaction. SaOS-2 split-luciferase Mdm2/MdmX complementation, luminescence. inhibition, % at 8 µM. O15151+Q00987. 3% of 330,000 active;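 active means inhibition of at least 50% at 8 µM in the primary screen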
Target sequence (O15151 whole entry, looked up): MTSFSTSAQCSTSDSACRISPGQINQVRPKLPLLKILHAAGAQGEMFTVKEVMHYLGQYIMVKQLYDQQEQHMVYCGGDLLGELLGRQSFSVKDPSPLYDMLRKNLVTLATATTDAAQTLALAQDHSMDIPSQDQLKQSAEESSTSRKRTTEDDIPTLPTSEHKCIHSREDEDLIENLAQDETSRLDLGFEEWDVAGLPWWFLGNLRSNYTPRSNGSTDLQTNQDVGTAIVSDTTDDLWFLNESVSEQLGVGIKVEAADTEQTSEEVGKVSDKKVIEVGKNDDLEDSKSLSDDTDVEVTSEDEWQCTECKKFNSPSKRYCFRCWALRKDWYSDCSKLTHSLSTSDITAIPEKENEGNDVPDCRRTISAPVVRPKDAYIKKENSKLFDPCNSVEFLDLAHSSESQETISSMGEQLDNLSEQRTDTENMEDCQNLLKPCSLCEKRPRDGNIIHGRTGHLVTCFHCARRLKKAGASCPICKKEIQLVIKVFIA
Target sequence (Q00987 whole entry, looked up): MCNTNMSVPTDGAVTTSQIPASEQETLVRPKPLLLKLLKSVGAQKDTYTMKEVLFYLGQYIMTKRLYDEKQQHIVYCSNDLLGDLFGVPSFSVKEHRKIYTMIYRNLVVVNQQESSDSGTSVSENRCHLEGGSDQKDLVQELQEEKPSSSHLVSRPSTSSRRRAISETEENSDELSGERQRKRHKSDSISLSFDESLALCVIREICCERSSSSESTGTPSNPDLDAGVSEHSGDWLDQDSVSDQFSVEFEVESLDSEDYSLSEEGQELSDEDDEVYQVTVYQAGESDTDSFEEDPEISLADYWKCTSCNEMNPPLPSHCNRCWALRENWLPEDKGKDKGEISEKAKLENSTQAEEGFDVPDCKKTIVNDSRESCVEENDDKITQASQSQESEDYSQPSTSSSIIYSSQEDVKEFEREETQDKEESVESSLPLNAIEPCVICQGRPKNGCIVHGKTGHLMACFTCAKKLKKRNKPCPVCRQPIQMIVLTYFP
T cruzi inh = blocks replication of Trypanosoma cruzi; 1.4% of 300,000 active; inhibition, % (test concentration not listed); T. cruzi beta-gal in NIH3T3, luminescence, 90 h;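 active means mean inhibition across valid replicates above about 55%, limit read from the data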;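 further: signal also drops with host cell toxicity which is not excluded here; 0% = plate median of DMSO wells and 100% = zero luminescence signal; higher percent means less beta-gal luminescence so fewer parasites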
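Test system: β-gal T. cruzi (Tulahuen C4) inside NIH/3T3 cells / Quantity: 5,000 cells/well / Measured by: luminescence from GalScreen with 0.05% NP40, read after 60 min / Medium: DMEM plus 2% FBS / Measure: parasite load inhibition, % / Reagent: Tulahuen C4 trypomastigotes, 5000/well / Schedule: co-culture of at least 90 h after 3 h attachment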
Mdm2-MdmX conf = confirmation of human Mdm2/MdmX interaction inhibitors; 55% of 10,000 active; inhibition, % at 8 µM; Mdm2-MdmX binding, luminescent assay; shares compounds with Mdm2 MdmX PPI; AID 489028; in the data active means inhibition above about 40%
FLuc counter = inhibits full-length luciferase, flagging false Mdm2/MdmX hits; AID 504607; SaOS-2 full-length luciferase counterscreen, luminescence; inhibition, % at 8 µM; shares compounds with Mdm2 MdmX PPI; 77% of 6,200 active;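 active means mean inhibition at 8 µM reaching about 37%, which flags the compound as non-specific, limit read from the data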;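 further: p53-null SaOS-2 cells with luciferase driven by a doxycycline-inducible promoter; compound on cells about two nights before reading with doxycycline added after day one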
The depositor's hits bear a star; u = inconclusive; x = not tested or not shown. Hits are enriched below; roughly 5% of the tested compounds scored in any of these assays.

SMILES | UPR CHOP act | CSC inhib | Beta apoptosis | XBP1 UPR activ | Mdm2 MdmX PPI | T cruzi inh | Mdm2-MdmX conf | FLuc counter
O=C(NCCc1ccccc1)C1CCC(=O)N(Cc2cccc(C(F)(F)F)c2)C1 (stereo not drawn) | 1 | -2 | 2 | -2 | -12 | -1 | x | x
C=CCC[C@@H](Cc1ccc(F)cc1)C(=O)OC[C@@H](Cc1c[nH]c2ccccc12)NC(=O)[C@H](CC=C)CC(=O)N(CCO)Cc1ccccc1 | 21 | x | -5 | -2 | 94* | x | 26 | x
Cc1ccc(NC(=O)c2sc(Cl)nc2-c2ccccc2)cc1 | -1 | -6 | 7 | -5 | 6 | 2 | x | x
Cc1cc(C)nc(S/C=C/C(=O)c2ccc(F)cc2)n1 | 12 | 20 | 2 | -6 | 101* | -20 | -2 | x
NC(=O)COC(=O)CNC(=O)c1sc2ccccc2c1Cl | 0 | -4 | -8 | -2 | -12 | -2 | x | x
Cc1cnc(C(=O)OCC(=O)Nc2cc(Cl)ccc2C#N)cn1 | 0 | x | -1 | 1 | 3 | x | x | x
CCC(C)[C@H](NC(=O)NCC1CCCO1)C(=O)OC (stereo partly drawn) | -1 | -5 | -3 | -3 | -24 | -4 | x | x
Cc1ncoc1C(=O)Nc1ncc([N+](=O)[O-])s1 | -1 | 19 | 15 | -4 | -7 | -10 | x | x
NC1=NC[C@H](CC2CCCCC2)N1CCc1cc(C(F)(F)F)cc(C(F)(F)F)c1 | 0 | 102* | 40 | 2 | 100* | 30 | 81* | 59*
Cn1cc(/C=C2/SC(=O)N(CC(=O)Nc3ccc4c(c3)OCO4)C2=O)c2ccccc21 | 1 | 20 | 21 | 17 | 64* | 8 | 21 | x
COc1cc(C)c(C(=O)CC(=O)c2c(C)cc(OC)cc2C)c(C)c1 | -2 | 132* | 75* | -4 | 51* | 66* | 16 | x
Cc1ccc(C(=O)NC(=S)NCc2ccccc2)cc1Br | 2 | x | x | -1 | 24 | 0 | x | x
COc1ccc(N2CCN(C(CNS(=O)(=O)c3cccs3)c3cccnc3)CC2)cc1 (stereo not drawn) | 1 | -9 | 5 | 0 | 15 | 43 | x | x
CCOc1ccc(-c2nc(N)ncc2Oc2cccc(OC)c2)c(O)c1 | 0 | -8 | -18 | 3 | 66* | 26 | 42* | 62*
COc1cc(/C=C2\SC(=Nc3ccc(O)cc3)NC2=O)cc(OC)c1O | 0 | 49 | 6 | 6 | 56* | -17 | 41* | 81*
CCOc1cc(NC(=O)C2CC2)c(OCC)cc1NC(=O)c1cc(OC)c(OC)c(OC)c1 | -2 | -8 | 10 | -1 | 62* | 15 | 13 | x
CC1CN(C(=O)COC(=O)c2ccc(C#N)cc2)CC(C)O1 (stereo not drawn) | 1 | x | -7 | -4 | 6 | -4 | x | x
N#Cc1c(N)nc(SCC(=O)NCCc2ccccc2)c(C#N)c1-c1cccs1 | -3 | 6 | -3 | 1 | 63* | 10 | 15 | x
Cc1ccccc1Nc1c(-c2ccc(N3CCOCC3)cc2)nc2ncccn12 | 0 | -7 | -6 | 0 | -2 | 14 | x | x
Cc1ccc(S(=O)(=O)N2CCN(C(=O)COC(=O)c3ccc(O)cc3)CC2)c(C)c1 | 0 | x | 4 | 0 | -5 | 9 | x | x
CCC1=NN=C(c2ccc(F)cc2)C(c2c[nH]c3ccccc23)N1O (stereo not drawn) | 2 | -20 | x | 2 | -4 | 6 | x | x
N#C/C(=N\Nc1ccc(Cl)cc1)C(=O)c1ccccc1 | 4 | 59 | 99* | 0 | 84* | -6 | 56* | 44*
CC(C)CN(C#N)c1nc(N2CCOCC2)nc(N2CCOCC2)n1 | -1 | 10 | -4 | -1 | 51* | 30 | 38 | 70*
Cc1ccnc(NC(=S)N2CCN(c3cccc(C(F)(F)F)c3)CC2)c1 | 2 | 48 | 70 | 7 | 75* | 49 | 77* | 46*
O=C(COc1ccc(S(=O)(=O)N2CCCC2)cc1)NCC1CCCO1 (stereo not drawn) | 1 | 3 | -4 | 0 | -12 | -10 | x | x
SMILES | UPR CHOP act | CSC inhib | Beta apoptosis | XBP1 UPR activ | Mdm2 MdmX PPI | T cruzi inh | Mdm2-MdmX conf | FLuc counter
CCOc1cc(/C=C2\COc3ccccc3C2=O)cc(Br)c1OCC(=O)N(C)C | 11 | 61 | 100* | -2 | 97* | -17 | 74* | 59*
O=C1c2ccccc2C(=O)C1c1nccc2ccccc12 | -8 | -5 | 33 | -12 | 67* | 17 | 10 | x
CNC(=S)N=Nc1c(O)[nH]c2ccccc12 | x | -10 | 3 | x | x | -18 | x | x
COc1ccc(C(=O)Nc2ccc(C)cn2)c(OC)c1 | -10 | 3 | x | -8 | 68* | 9 | 67* | 85*
O=C(CN1CCN(S(=O)(=O)c2cccs2)CC1)NCC1CCCCC1 | -1 | x | -6 | -1 | 2 | x | x | x
CCCCCCCCOC(=O)CCn1[nH]c(=O)c2ccccc2c1=O | 3 | -5 | -5 | -2 | -11 | -8 | x | x
C/C=C(/C)C(=O)OC1CC(C)(C)C[C@H]2C3=CC[C@@H]4[C@@]5(C)CCC(O[C@@H]6O[C@@H](C(=O)O)[C@@H](O)C(O[C@@H]7OC[C@H](O)[C@@H](O)[C@@H]7O[C@@H]7OC(CO)C(O)[C@@H](O)[C@@H]7O)C6O[C@@H]6OC(CO)C(O)C(O)C6O)[C@@](C)(CO)[C@@H]5CC[C@]4(C)[C@]3(C)CC(O)[C@@]12CO (stereo partly drawn) | -2 | 33 | 44 | -1 | 94* | x | 48* | 17
Cc1ccc(NC(=O)c2nc[nH]c2C(=O)NCCN(CCNC(=O)c2[nH]cnc2C(=O)Nc2ccc(C)cc2)CCNC(=O)c2[nH]cnc2C(=O)Nc2ccc(C)cc2)cc1 | 3 | 46 | -6 | 1 | 90* | x | 76* | 38*
CC(C)c1nc(SCC(=O)Nc2ccc(N3CCOCC3)cc2)c2ccccc2n1 | -1 | x | -6 | 2 | 53* | 7 | 13 | x
Cc1ccc(N(CC(=O)NC(C)C)C(=O)CCC(=O)Nc2nccs2)cc1C | 2 | -5 | -5 | -5 | 20 | -4 | x | x
COCCNC(=O)CSc1nnc(CCCN2C(=O)c3cccc4cccc(c34)C2=O)n1-c1ccccc1 | 2 | -5 | -3 | -1 | -14 | 3 | x | x
COc1ccc(-c2ccc3c(c2)S(=O)(=O)c2cccc(C(=O)NCc4cccc(OC(F)(F)F)c4)c2C3=O)cc1OC | 1 | 60 | 11 | 29 | 73* | x | -3 | x
C=CCn1c(=O)c(C(=O)Nc2ccc(C)cn2)c(O)c2ccccc21 | 3 | -8 | 46 | 6 | 12 | 0 | x | x
Cc1ccc(C(=O)CN(CCCC(N)=O)C(=O)c2ccncc2)cc1 | 3 | -6 | 1 | 0 | 8 | x | x | x
CO/N=C/C(=N\Nc1ccc(C)cc1)C(=O)c1ccc(OC)cc1 | 0 | 73 | 20 | 7 | 55* | 35 | 58* | 65*
N=c1c2c(-c3ccccc3)c(-c3ccccc3)n(Cc3ccco3)c2ncn1CCCN1CCOCC1 | -1 | 32 | u | 4 | 100* | 92* | 88* | 56*
Cc1ccc(-c2csc(/C=C3\SC(C)C(=O)N3CC(=O)Nc3ccccc3F)n2)cc1 (stereo not drawn) | 2 | 19 | -2 | -1 | 47 | 21 | x | x
COC(=O)[C@@]1(Cc2ccc(F)cc2)[C@H]2c3cc(C(=O)N(C)C)n(CCc4ccc(OC)c(Br)c4)c3C[C@H]2CN1C(=O)c1ccccc1 | 7 | 21 | -1 | 3 | 67* | -3 | 30 | x

Screening data (PubChem BioAssay)
